Rows were chosen to be rich in hits. Some 2.3% of all compounds tested hit in one or more screens of this group.
TAAR1 ag: human TAAR1 agonism. Q96RJ0. CHO RD-HGA16 TAAR1, Fluo-8 calcium fluorescence; vehicle wells 0%, saturating PEA agonist 100%. activation, % at 3 µM. 0.99% of 360,000 active. AID 624467;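 active = activation above the mean activation of all test compounds in the run plus 3 SD, cut at about 38% in these data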
Target sequence (Q96RJ0 whole entry, looked up): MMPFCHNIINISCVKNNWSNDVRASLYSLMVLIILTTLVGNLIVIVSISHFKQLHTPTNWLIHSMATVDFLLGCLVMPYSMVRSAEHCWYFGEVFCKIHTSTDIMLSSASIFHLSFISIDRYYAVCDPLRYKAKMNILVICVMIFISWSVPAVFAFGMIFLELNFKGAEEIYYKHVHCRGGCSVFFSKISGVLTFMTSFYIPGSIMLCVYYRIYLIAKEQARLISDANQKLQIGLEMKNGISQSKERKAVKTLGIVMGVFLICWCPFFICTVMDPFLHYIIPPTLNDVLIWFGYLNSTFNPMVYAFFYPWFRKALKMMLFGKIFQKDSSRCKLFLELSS
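test system = CHO RD-HGA16 cells carrying human TAAR1 plus Gα16 | schedule = 17-24 h seeding, 75 min 37 °C dye, 30 min RT | compound dosing = 3 µM single concentration | control set = DMSO and PEA EC100 | replicates = n 1 | signal = Fluo-8 fluorescence, 5 s baseline then 140 s kinetic read | measure = percent activation vs PEA EC100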
V1R ag counter: activates human V1a receptor in oxytocin agonist counter-screen. P37288. CHO-V1R cells, Fluo-8 calcium fluorescence, agonist mode; 0% DMSO, 100% 3 nM vasopressin. activation, % at 3 µM. 0.25% of 320,000 active;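 active = activation above the mean activation of all tested compounds plus 3 SD, per screening run, cut at about 20% in these data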;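 also: signal is peak over basal fluorescence ratio across a 100 second FLIPR read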
OXTR ag: human OXTR agonism | P30559 | CHO-OTR cells, Fluo-8 calcium fluorescence; normalized: DMSO 0%, oxytocin 100% | activation, % at 3 µM | 0.32% of 320,000 active;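 active = activation above the mean of all tested compounds plus 3 SD, cutoff set per screening run, cut at about 20% in these data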;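 also: peak over basal fluorescence ratio from a 100 s FLIPR kinetic read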
Target sequence (P30559 whole entry, looked up): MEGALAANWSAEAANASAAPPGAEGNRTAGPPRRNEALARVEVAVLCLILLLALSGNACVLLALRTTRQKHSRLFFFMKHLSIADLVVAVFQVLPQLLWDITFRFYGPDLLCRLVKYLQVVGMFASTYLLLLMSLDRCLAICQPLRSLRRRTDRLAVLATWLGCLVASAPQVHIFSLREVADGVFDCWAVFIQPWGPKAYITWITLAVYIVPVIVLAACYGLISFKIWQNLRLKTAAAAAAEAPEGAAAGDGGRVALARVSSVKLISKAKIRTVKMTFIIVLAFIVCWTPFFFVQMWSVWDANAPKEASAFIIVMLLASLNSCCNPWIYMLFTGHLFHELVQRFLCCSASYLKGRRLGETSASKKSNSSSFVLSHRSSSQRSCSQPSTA
TAAR1 antag: antagonists of human TAAR1 | CHO RD-HGA16 TAAR1, Fluo-8 calcium fluorescence, antagonist | Q96RJ0 | AID 624466 | inhibition, % at 3 µM | 1.5% of 360,000 active;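 active = inhibition above a per-plate cutoff, the mean inhibition of test compounds on that plate plus 3 SD, cut at about 49% in these data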
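Material: CHO RD-HGA16 cells bearing hTAAR1; compound dosing: one-point dosing, 3 µM nominal final; schedule: dye loading 75 min at 37 °C, then 30 min room temperature; measured by: calcium fluorescence with Fluo-8; control set: vehicle and agonist controls; replication: n of 1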
OXTR potentiate: potentiators of human oxytocin receptor; P30559; CHO-OTR cells, Fluo-8 calcium fluorescence, potentiator mode; 0% = oxytocin EC15, 100% = EC100; activation, % at 3 µM; 0.061% of 320,000 active;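 active = activation above that plate's cutoff, the mean activation of tested compounds plus 3 SD, cut at about 6.6% in these data, passing the limit was not always enough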
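Material: human OTR in CHO cells. Compound: 3.0 µM, one dose. Timing: compound 6 min at room temperature before oxytocin, 100 s read. Evaluation: % activation of max/min ratio relative to oxytocin controls. Replication: single well per compound, singlicate. Signal: Fluo-8 calcium dye fluorescence.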
TAAR1 ag confirm: confirmation of human TAAR1 agonists; shares compounds with TAAR1 ag; CHO RD-HGA16 TAAR1, Fluo-8 calcium fluorescence; scaled: DMSO 0%, maximal phenethylamine 100%; activation, % at 3 µM; 82% of 2,400 active;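 active = activation above a cutoff set at the run's mean compound activation plus 3 SD, cut at about 39% in these data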
Ga16 ag counter: counter-screen for TAAR1 agonists: nonselective agonists in parental cells; CHO-Ga16 parental, Fluo-8 calcium fluorescence; normalized to maximal ATP response, DMSO zero; 50% of 2,400 active; AID 651787; activation, % at 3 µM; shares compounds with TAAR1 ag;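 active = activation above the run cutoff, the mean activation over all tested wells plus 3 SD, cut at about 12% in these data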
TAAR1 desens: counter-screen for human TAAR1 agonists: agonists that desensitize TAAR1. shares compounds with TAAR1 ag. 46% of 2,400 active. inhibition, % at 3 µM. CHO RD-HGA16 hTAAR1, Fluo-8 calcium, beta-PEA response inhibition;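 active = inhibition above the run cutoff, the mean inhibition of all test compounds plus 3 SD, cut at about 49% in these data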;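 also: beta-PEA stimulus applied at its EC80; loss of beta-PEA calcium signal after compound pretreatment read as receptor desensitization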
Ga16 nonsel ant: counter-screen for TAAR1 agonists: nonselective Ga16 antagonists; shares compounds with TAAR1 ag; CHO-Ga16 ATP-induced calcium, Fluo-8 fluorescence; inhibition, % at 3 µM; 39% of 2,400 active; AID 651952;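 active = inhibition above the plate's mean compound inhibition plus 3 SD, computed per plate, cut at about 22% in these data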
Numbers stand for hits; - = inactive; . = not tested or not shown.

SMILES	TAAR1 ag	V1R ag counter	OXTR ag	TAAR1 antag	OXTR potentiate	TAAR1 ag confirm	Ga16 ag counter	TAAR1 desens	Ga16 nonsel ant
O=C(O)CCNC(=O)COc1ccc2c3c(c(=O)oc2c1)CCCC3	-	.	.	-	.	.	.	.	.
COc1ccc(C(CCNC(C)c2ccccc2)c2ccc(F)cc2)cc1 (centres undefined)	51	-	-	-	-	66	35	-	34
CCOC(=O)N(C)c1c(CC)nc2c(OCc3ccc(Cl)cc3Cl)cccn12	-	.	.	-	.	.	.	.	.
CCn1cc(C(=O)O)c(=O)c2cc(F)c(N3CCN(C(=O)Nc4ccccc4)CC3)cc21	-	-	-	-	-	.	.	.	.
CC(C)N(C[C@@H]1CSCCS(=O)(=O)N1)C1CCCCC1	-	.	.	-	.	.	.	.	.
C[C@H]1[C@@H]2C[C@@]3(O[C@H](c4ccccn4)N=C3C[C@@H]1c1ccccc1)N(Cc1ccncc1)C2=O	-	.	.	-	.	.	.	.	.
Cc1[nH]c(C)c(S(=O)(=O)NCCc2ccccc2)c1C(=O)N1CCCCC1	53	-	-	-	-	-	-	-	-
COc1cc(C=NCC2OCCc3ccccc32)cc(OC)c1 (centres undefined)	.	-	-	.	-	.	-	.	-
Cc1nc2ccc(NC(=O)C3CCN(S(=O)(=O)c4cccs4)CC3)cc2s1	41	-	-	-	-	-	12	-	-
CC(=O)c1ccccc1NC(=O)COC(=O)c1cc[n+]([O-])cc1	-	-	-	-	-	.	.	.	.
Cc1cc([N+](=O)[O-])nn1CC(=O)N1CCc2ccccc2C1	61	-	-	-	-	45	-	-	-
COc1ccccc1NC(=O)CCCc1nc(-c2ccc(OC)c(OC)c2)no1	-	-	-	-	-	.	.	.	.
CC(C)(C)OC(=O)CNC(=O)c1nc[nH]c1C(=O)NCc1ccccc1	-	-	-	-	-	.	.	.	.
Cc1cc(Nc2ccccc2)nc(NCc2ccccc2)n1	56	-	-	-	-	76	36	53	37
Cc1cc2c(cc1C)-n1nnnc1C(N(C)Cc1ccccc1)C(=O)N2 (centres undefined)	-	.	.	-	.	.	.	.	.
Cc1c(NC(=O)c2ccco2)cccc1C(=O)NN1C(=O)c2ccccc2C1=O	-	-	-	-	-	.	.	.	.
CCOc1ccc(-c2c(C(=O)N/N=C/c3ccc(OC(C)C)cc3)nnn2-c2nonc2N)cc1	116	23	21	-	-	118	75	-	37
O=C(Nc1ccc(Cl)cn1)c1cccc(F)c1	-	-	-	-	-	.	.	.	.
O=C1C(Cl)=C(NC(=O)c2ccccc2)C(=O)C(Cl)=C1NC(=O)c1ccccc1	53	-	-	69	-	-	21	55	49
CCOc1ccc(CCNC(=O)CN2C(=O)c3cccnc3Oc3ccc(C)cc32)cc1OCC	-	-	-	-	-	.	.	.	.
COc1ccc(C(=O)NC2CCN(CC(=O)NCc3ccccc3)CC2)cc1	-	-	-	-	-	.	.	.	.
CC(=O)Nc1ccc(N/C(N)=N/c2nc(C)cc(C)n2)cc1	-	-	-	-	-	.	.	.	.
CCOc1ccc(N(C(C)C(=O)Nc2cccnc2)S(C)(=O)=O)cc1 (centres undefined)	-	-	-	-	-	.	.	.	.
COc1cc(CCC(=O)Nc2ccc(S(=O)(=O)N3CCCC3)cc2)cc(OC)c1OC	-	-	-	-	-	.	.	.	.
O=c1ccc2[n+]([O-])c3ccc(O)cc3oc-2c1	58	.	.	-	.	-	42	-	42
SMILES	TAAR1 ag	V1R ag counter	OXTR ag	TAAR1 antag	OXTR potentiate	TAAR1 ag confirm	Ga16 ag counter	TAAR1 desens	Ga16 nonsel ant
O=C(/C=C/c1ccccc1)NC(N1CCOCC1)C(Cl)(Cl)Cl (centres undefined)	-	-	-	-	-	.	.	.	.
CCc1ccc(/C=N/NC(=O)c2nnn(-c3nonc3N)c2CN2CCOCC2)cc1	63	-	-	-	-	59	52	-	-
COC(=O)c1c(N)sc(C(=O)NCCc2ccccc2)c1C	101.4	.	.	73.5	.	86.1	-	88.9	21.6
O=C(Nc1ccccc1)[C@@H]1CC=C[C@@H]2CCN(Cc3ccc(Cl)c(Cl)c3)C(=O)[C@@H]21	57	-	-	-	-	51	12	-	-
Cc1ccc(C(=O)NNC(=O)c2cccc(C)c2)cc1	-	-	-	-	-	.	.	.	.
Cc1ccc(NC(=O)Cc2nnc(SCC(=O)Nc3ccccc3)n2C)cc1	-	-	-	-	-	.	.	.	.
Cn1cnnc1SCC(=O)Nc1ccc2nc(SCc3ccccc3)sc2c1	43.8	-	-	-	-	48.1	20.8	-	25.2
N#Cc1ccccc1S(=O)(=O)N1CCN(Cc2cc3c(cc2Br)OCCO3)CC1	-	.	.	-	.	.	.	.	.
NS(=O)(=O)c1ccc(CCNC(=O)COC(=O)CCc2ccccc2)cc1	-	-	-	-	-	.	.	.	.
COc1cc(C(=O)C(=O)N2CCN(c3ccccc3)CC2)cc(OC)c1OC	-	.	.	-	.	.	.	.	.
CC(=O)c1ccc(NC(=O)Nc2ccccc2)cc1	54	-	-	-	-	68	-	55	-
O=C(NCC(F)(F)F)c1cc2c(c(-c3cccc(-c4ccccc4F)c3)n1)[C@H](CCO)N(C(=O)CC1CC1)C2	-	.	.	-	.	.	.	.	.
C=C1C(=O)CC2=C1[C@](Cc1ccc(F)cc1)(C(=O)OC)N(C(=O)c1ccccc1)C2	-	.	.	-	.	.	.	.	.
CCc1nnc(NC(=O)CSc2nnc(C(C)NC(=O)c3ccccc3F)n2C)s1 (centres undefined)	-	-	-	-	-	.	.	.	.
CCN(c1ccccc1)S(=O)(=O)c1ccc(C(=O)NCC(c2ccccc2OC)N2CCCC2)cc1 (centres undefined)	46	.	.	-	.	60	13	-	25
COc1ccc(S(=O)(=O)N2CCOCC2)cc1C(=O)N1CCCCC1	-	-	-	-	-	.	.	.	.
CC(C)(C)n1nnnc1C(c1cccnc1)N1CCN(c2ccccc2)CC1 (centres undefined)	-	-	-	-	-	.	.	.	.
CCCCN1C(=O)C(CC(=O)NC2CC2)CC(C(=O)N(C(C)C)C(C)C)=C1C (centres undefined)	-	.	.	-	.	.	.	.	.
Fc1ccc(Nc2nc(NCc3ccco3)c3ccccc3n2)cc1	70	-	-	-	-	40	23	49	39
CCn1c(=O)c(C(=O)Nc2ccccc2)c(O)c2ccccc21	-	-	-	-	-	.	.	.	.
Cc1ccc(SCC(=O)Nc2ccc(N3CCN(C)CC3)c(F)c2)cc1	48.6	-	-	-	-	69.0	-	-	-
